Measured values: ChEMBL document CHEMBL3616436, “Synthesis, cytotoxicity and antimicrobial activity of thiourea derivatives incorporating 3-(trifluoromethyl)phenyl moiety” (Eur J Med Chem, 2015)
In brackets after ≈: the same amount, converted by molar mass. Activity calls are given as the source filed them. No cut-off for these calls is given here.

What was measured:
[1] = Cytotoxicity against human MT4 cells; type: cell-based
[2] = test system: Vesicular stomatitis virus; experiment: Antiviral activity against Vesicular stomatitis virus ATCC VR 1540 infected in African green monkey Vero 76 cells assessed as reduction of virus-plaque formation after 2 days by crystal violet staining; type: functional, organism-based; settings: ATCC VR 1540, Vero, 48 h
[3] = test system: Human immunodeficiency virus 1; experiment: Antiviral activity against HIV1 3B infected in human MT4 cells assessed as protection against virus-induced cytopathogenicity by MTT assay; type: functional, organism-based; settings: Human immunodeficiency virus 1, 3B
[4] = Cytotoxicity against bovine MDBK cells assessed as cell viability after 48 to 96 hrs by MTT assay; type: cell-based, Bos taurus; settings: cattle
[5] = Antiviral activity against Bovine viral diarrhea virus 1-NADL ATCC VR-534 infected in MDBK cells assessed as protection against virus-induced cytopathogenicity after 3 to 4 days by MTT assay; type: functional, cell-based; settings: Bovine viral diarrhea virus isolates and strains, ATCC VR-534, MDBK
In short: (§1)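 Cells seeded in 96-well plates (BHK 5x10^4, MDBK 3x10^4 cells/well), grown overnight to confluence, infected at m.o.i. 0.01 (BHK for Reo-1, MDBK for BVDV); serial compound dilutions in maintenance medium with 0.5% inactivated FBS added after 1 h; viability by MTT after 3–4 days at 37°C; EC50 for 50% protection by linear regression.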

[6] = Cytotoxicity against BHK cells assessed as cell viability after 48 to 96 hrs by MTT assay; type: cell-based, Mesocricetus auratus; settings: hamster
[7] = test system: Yellow fever virus; experiment: Antiviral activity against Yellow fever virus 17D infected in BHK cells assessed as protection against virus-induced cytopathogenicity after 3 to 4 days by MTT assay; type: functional, cell-based
[8] = test system: Mammalian orthoreovirus 1; experiment: Antiviral activity against Reovirus type-1 ATCC VR-214 infected in BHK cells assessed as protection against virus-induced cytopathogenicity after 3 to 4 days by MTT assay; type: functional, cell-based; settings: Mammalian orthoreovirus 1, ATCC VR-214, BHK; in short: as §1
[9] = Cytotoxicity against African green monkey Vero 76 cells assessed as cell viability after 48 to 96 hrs by crystal violet staining; type: cell-based; settings: chlorocebus sabaeus
[10] = test system: Coxsackievirus B5; experiment: Antiviral activity against Human coxsackievirus B5 ATCC VR-29 infected in African green monkey Vero 76 cells assessed as reduction of virus-plaque formation after 3 days by crystal violet staining; type: functional, organism-based; settings: Enterovirus B, ATCC VR-29, Vero, 72 h
In short: (§2)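 Plaque reduction: Vero-76 at 2x10^5 cells/well grown to confluent monolayers, infected 2 h at 50–100 PFU/well; after removing unadsorbed virus, overlay of D-MEM, 1% inactivated FBS, 0.75% methylcellulose with or without serial compound dilutions; 3 days at 37°C, fixed and stained with crystal violet in 50% ethanol, plaques counted; EC50 by linear regression.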

[11] = test system: Poliovirus 1; experiment: Antiviral activity against Poliovirus type 1 ATCC VR-1562 infected in African green monkey Vero 76 cells assessed as reduction of virus-plaque formation after 2 days by crystal violet staining; type: functional, organism-based; settings: Enterovirus C, ATCC VR-1562, Vero, 48 h
[12] = test system: Vaccinia virus; experiment: Antiviral activity against Human Vaccinia virus ATCC VR-1549 infected in African green monkey Vero 76 cells assessed as reduction of virus-plaque formation after 3 days by crystal violet staining; type: functional, organism-based; settings: Orthopoxvirus vaccinia, ATCC VR-1549, Vero, 72 h
[13] = test system: Human alphaherpesvirus 1; experiment: Antiviral activity against Human herpesvirus 1 KOS ATCC VR-1493 infected in African green monkey Vero 76 cells assessed as reduction of virus-plaque formation after 3 days by crystal violet staining; type: functional, organism-based; settings: Human alphaherpesvirus 1, KOS ATCC VR1493, Vero, 72 h; in short: as §2
[14] = test system: Staphylococcus aureus; experiment: Antimicrobial activity against Staphylococcus aureus NCTC 4163 at 400 ug after 18 hrs by disc-diffusion method; type: functional; settings: NCTC 4163, 18 h, read-out: IZ
In short: (§3)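 Disc diffusion on Mueller-Hinton II agar per CLSI; 9 mm paper discs loaded with 400 µg compound from DMSO solution, dried, placed on agar; growth inhibition zone diameter read after 18 h at 35°C.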

[15] = test system: Staphylococcus aureus; experiment: Antimicrobial activity against Staphylococcus aureus ATCC 25923 at 400 ug after 18 hrs by disc-diffusion method; type: functional; settings: ATCC 25923, 18 h, read-out: IZ; in short: as §3
[16] = test system: Staphylococcus aureus; experiment: Antimicrobial activity against Staphylococcus aureus ATCC 6538 at 400 ug after 18 hrs by disc-diffusion method; type: functional; settings: ATCC 6538, 18 h, read-out: IZ; in short: as §3
[17] = test system: Staphylococcus aureus; experiment: Antimicrobial activity against Staphylococcus aureus ATCC 29213 at 400 ug after 18 hrs by disc-diffusion method; type: functional; settings: ATCC 29213, 18 h, read-out: IZ; in short: as §3
[18] = test system: Staphylococcus epidermidis; experiment: Antimicrobial activity against Staphylococcus epidermidis ATCC 12228 at 400 ug after 18 hrs by disc-diffusion method; type: functional; settings: ATCC 12228, 18 h, read-out: IZ; in short: as §3
[19] = test system: Staphylococcus epidermidis; experiment: Antimicrobial activity against Staphylococcus epidermidis ATCC 35984 at 400 ug after 18 hrs by disc-diffusion method; type: functional; settings: ATCC 35984, 18 h, read-out: IZ; in short: as §3
[20] = test system: Bacillus subtilis; experiment: Antimicrobial activity against Bacillus subtilis ATCC 6633 at 400 ug after 18 hrs by disc-diffusion method; type: functional; settings: ATCC 6633, 18 h, read-out: IZ; in short: as §3
[21] = test system: Bacillus cereus; experiment: Antimicrobial activity against Bacillus cereus ATCC 11778 at 400 ug after 18 hrs by disc-diffusion method; type: functional; settings: ATCC 11778, 18 h, read-out: IZ; in short: as §3
[22] = test system: Enterococcus hirae; experiment: Antimicrobial activity against Enterococcus hirae ATCC 10541 at 400 ug after 18 hrs by disc-diffusion method; type: functional; in short: as §3
[23] = test system: Enterococcus faecalis; experiment: Antimicrobial activity against Enterococcus faecalis ATCC 29212 at 400 ug after 18 hrs by disc-diffusion method; type: functional; in short: as §3
[24] = test system: Micrococcus luteus; experiment: Antimicrobial activity against Micrococcus luteus ATCC 10240 at 400 ug after 18 hrs by disc-diffusion method; type: functional; settings: ATCC 10240, 18 h, read-out: IZ; in short: as §3
[25] = test system: Micrococcus luteus; experiment: Antimicrobial activity against Micrococcus luteus ATCC 9341 at 400 ug after 18 hrs by disc-diffusion method; type: functional; settings: ATCC 9341, 18 h, read-out: IZ; in short: as §3
[26] = test system: Proteus vulgaris; experiment: Antimicrobial activity against Proteus vulgaris NCTC 4635 at 400 ug after 18 hrs by disc-diffusion method; type: functional; in short: as §3
[27] = test system: Staphylococcus aureus; experiment: Antimicrobial activity against Staphylococcus aureus NCTC 4163 after 18 hrs by twofold serial microdilution method; type: functional; settings: NCTC 4163, 18 h
[28] = test system: Staphylococcus aureus; experiment: Antimicrobial activity against Staphylococcus aureus ATCC 25923 after 18 hrs by twofold serial microdilution method; type: functional; settings: ATCC 25923, 18 h
[29] = test system: Staphylococcus aureus; experiment: Antimicrobial activity against Staphylococcus aureus ATCC 6538 after 18 hrs by twofold serial microdilution method; type: functional; settings: ATCC 6538, 18 h
[30] = test system: Staphylococcus aureus; experiment: Antimicrobial activity against Staphylococcus aureus ATCC 29213 after 18 hrs by twofold serial microdilution method; type: functional; settings: ATCC 29213, 18 h
[31] = test system: Staphylococcus epidermidis; experiment: Antimicrobial activity against Staphylococcus epidermidis ATCC 12228 after 18 hrs by twofold serial microdilution method; type: functional; settings: ATCC 12228, 18 h
[32] = test system: Staphylococcus epidermidis; experiment: Antimicrobial activity against Staphylococcus epidermidis ATCC 35984 after 18 hrs by twofold serial microdilution method; type: functional; settings: ATCC 35984, 18 h
[33] = test system: Mycobacterium tuberculosis; experiment: Antimycobacterial activity against Mycobacterium tuberculosis H37Rv ATCC 25618; type: functional
In short: (§4)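 Classical test-tube successive-dilution method in Youmans' modification of Proskauer and Beck liquid medium with 10% bovine serum. Inoculum came from 14-day cultures. DMSO stock was 10 mg/mL, diluted geometrically in medium. Tubes were incubated at 37 °C. Concentrations tested were 3.1, 6.2, 12.5, 25, 50 and 100 µg/ml. MIC is the minimum concentration inhibiting growth relative to compound-free tubes.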

[34] = test system: Mycobacterium tuberculosis; experiment: Antimycobacterial activity against drug-sensitive Mycobacterium tuberculosis Spec. 192; type: functional; in short: as §4

## Fc1ccccc1NC(=S)Nc1cccc(C(F)(F)F)c1
[1]
  CC50: 47 µM
[2]
  EC50: > 64 µM
[3]
  EC50: > 47 µM
[4]
  CC50: > 100 µM
[5]
  EC50: > 100 µM
[6]
  CC50: 54 µM
[7]
  EC50: > 54 µM
[8]
  EC50: > 54 µM
[9]
  CC50: 64 µM
[10]
  EC50: > 64 µM
[11]
  EC50: > 64 µM
[12]
  EC50: > 64 µM
[13]
  EC50: > 64 µM
[14]
  zone of inhibition at 400 µg/disc: 18 mm
[15]
  zone of inhibition at 400 µg/disc: 19 mm
[16]
  zone of inhibition at 400 µg/disc: 21 mm
[17]
  zone of inhibition at 400 µg/disc: 19 mm
[18]
  zone of inhibition at 400 µg/disc: 20 mm
[19]
  zone of inhibition at 400 µg/disc: 20 mm
[20]
  zone of inhibition at 400 µg/disc: 20 mm
[21]
  zone of inhibition at 400 µg/disc: 18 mm
[22]
  inhibition zone (IZ): inactive
[23]; ATCC 29212, 18 h, read-out: IZ
  zone of inhibition at 400 µg/disc: 13 mm
[24]
  zone of inhibition at 400 µg/disc: 23 mm
[25]
  zone of inhibition at 400 µg/disc: 21 mm
[26]; NCTC 4635, 18 h, read-out: IZ
  zone of inhibition at 400 µg/disc: 11 mm
[27]
  MIC: 16 µg/mL (≈ 50.9 µM)
[28]
  MIC: 16 µg/mL (≈ 50.9 µM)
[29]
  MIC: 16 µg/mL (≈ 50.9 µM)
[30]
  MIC: 16 µg/mL (≈ 50.9 µM)
[31]
  MIC: 16 µg/mL (≈ 50.9 µM)
[32]
  MIC: 32 µg/mL (≈ 102 µM)
[33]
  MIC: 100 µg/mL (≈ 318 µM)
[34]
  MIC: 100 µg/mL (≈ 318 µM)

## C=C(C)CNC(=S)Nc1cccc(C(F)(F)F)c1
[1]
  CC50: 43 µM
[2]
  EC50: > 100 µM
[3]
  EC50: > 43 µM
[4]
  CC50: > 100 µM
[5]
  EC50: > 100 µM
[6]
  CC50: > 100 µM
[7]
  EC50: > 100 µM
[8]
  EC50: > 100 µM
[9]
  CC50: > 100 µM
[10]
  EC50: > 100 µM
[11]
  EC50: > 100 µM
[12]
  EC50: > 100 µM
[13]
  EC50: > 100 µM
[14]
  zone of inhibition at 400 µg/disc: 20 mm
[15]
  zone of inhibition at 400 µg/disc: 18 mm
[16]
  zone of inhibition at 400 µg/disc: 18 mm
[17]
  zone of inhibition at 400 µg/disc: 17 mm
[18]
  zone of inhibition at 400 µg/disc: 17 mm
[19]
  zone of inhibition at 400 µg/disc: 13 mm
[20]
  zone of inhibition at 400 µg/disc: 16 mm
[21]
  zone of inhibition at 400 µg/disc: 16 mm
[22]
  inhibition zone (IZ): inactive
[23]
  inhibition zone (IZ): inactive
[24]
  zone of inhibition at 400 µg/disc: 16 mm
[25]
  zone of inhibition at 400 µg/disc: 20 mm
[26]
  inhibition zone (IZ): inactive
[27]
  MIC: 64 µg/mL (≈ 233 µM)
[28]
  MIC: 64 µg/mL (≈ 233 µM)
[29]
  MIC: 64 µg/mL (≈ 233 µM)
[30]
  MIC: 64 µg/mL (≈ 233 µM)
[31]
  MIC: 64 µg/mL (≈ 233 µM)
[32]
  MIC: 64 µg/mL (≈ 233 µM)
[33]
  MIC: > 100 µg/mL
[34]
  MIC: 100 µg/mL (≈ 365 µM)
